Laboratory results as given in ChEMBL document CHEMBL3804761, “Synthesis of a stable and orally bioavailable englerin analogue” (Bioorg Med Chem Lett, 2016).

Columns and labels:
Assay type in all cases: functional
[1] = system: MDA-MB-468; assay: Growth inhibition of human MDA-MB-468 cells assessed as cell growth at 10 uM incubated for 48 hrs by sulforhodamine B assay relative to control; details: MDA-MB-468, 48 h, read-out: Activity
In short: (§1)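 Run in the standard NCI 60-cell-line screen. Cells were exposed to drug for two days, and the read-out was sulforhodamine B staining. Compound was tested at a single final concentration of 10 µM in every line, and results are reported as growth percent.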

[2] = Growth inhibition of human HOP92 cells incubated for 48 hrs by sulforhodamine B assay; details: HOP-92, 48 h; for TGI: read-out: pTGI (converted)
In short: (§2)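 NCI 60-cell-line panel, standard protocol. Cells exposed to compound for two days, growth read by sulforhodamine B staining. Tested at five 10-fold dilutions, top concentration 100 µM, to give dose-response curves.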

[3] = Growth inhibition of human IGROV1 cells incubated for 48 hrs by sulforhodamine B assay; details: IGROV-1, 48 h; for CC50: read-out: pLC50 (the source's name) (converted); for TGI: read-out: pTGI (converted); in short: as §2
[4] = Growth inhibition of human SF295 cells assessed as cell growth at 10 uM incubated for 48 hrs by sulforhodamine B assay relative to control; details: SF-295, 48 h, read-out: Activity; in short: as §1
[5] = Growth inhibition of human OVCAR3 cells incubated for 48 hrs by sulforhodamine B assay; details: OVCAR-3, 48 h; for TGI: read-out: pTGI (converted); in short: as §2
[6] = system: KM12; assay: Growth inhibition of human KM12 cells assessed as cell growth at 10 uM incubated for 48 hrs by sulforhodamine B assay relative to control; details: KM12, 48 h, read-out: Activity; in short: as §1
[7] = system: MDA-MB-468; assay: Growth inhibition of human MDA-MB-468 cells incubated for 48 hrs by sulforhodamine B assay; details: MDA-MB-468, 48 h; for CC50: read-out: pLC50 (the source's name) (converted); for TGI: read-out: pTGI (converted); in short: as §2
[8] = system: SR; assay: Growth inhibition of human SR cells assessed as cell growth at 10 uM incubated for 48 hrs by sulforhodamine B assay relative to control; details: read-out: Activity; in short: as §1
[9] = Growth inhibition of human HL-60(TB) cells incubated for 48 hrs by sulforhodamine B assay; details: HL-60, 48 h; for CC50: read-out: pLC50 (the source's name) (converted); for TGI: read-out: pTGI (converted); in short: as §2
[10] = system: T47D; assay: Growth inhibition of human T47D cells incubated for 48 hrs by sulforhodamine B assay; details: for CC50: read-out: pLC50 (the source's name) (converted); for TGI: read-out: pTGI (converted)
In short: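 Tested in the standard NCI 60-cell-line protocol with two-day drug exposure and a sulforhodamine B endpoint. Compounds were first screened at a single final concentration of 10 µM, reported as growth percent. They were then run as five 10-fold dilutions starting from a high concentration of 100 µM to give dose-response curves.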

[11] = Growth inhibition of human IGROV1 cells assessed as cell growth at 10 uM incubated for 48 hrs by sulforhodamine B assay relative to control; details: IGROV-1, 48 h, read-out: Activity; in short: as §1
[12] = system: SK-MEL-2; assay: Growth inhibition of human SK-MEL-2 cells assessed as cell growth at 10 uM incubated for 48 hrs by sulforhodamine B assay relative to control; details: SK-MEL-2, 48 h, read-out: Activity; in short: as §1
[13] = system: MCF7; assay: Growth inhibition of human MCF7 cells assessed as cell growth at 10 uM incubated for 48 hrs by sulforhodamine B assay relative to control; details: MCF7, 48 h, read-out: Activity; in short: as §1
[14] = Growth inhibition of human OVCAR8 cells incubated for 48 hrs by sulforhodamine B assay; details: OVCAR-8, 48 h; for TGI: read-out: pTGI (converted); in short: as §2
[15] = system: NCI/ADR-RES; assay: Growth inhibition of human NCI/ADR-RES cells assessed as cell growth at 10 uM incubated for 48 hrs by sulforhodamine B assay relative to control; details: read-out: Activity; in short: as §1
[16] = system: MDA-MB-231; assay: Growth inhibition of human MDA-MB-231 cells incubated for 48 hrs by sulforhodamine B assay; details: MDA-MB-231, 48 h; for CC50: read-out: pLC50 (the source's name) (converted); for TGI: read-out: pTGI (converted); in short: as §2
[17] = system: NCI-H522; assay: Growth inhibition of human NCI-H522 cells incubated for 48 hrs by sulforhodamine B assay; details: NCI-H522, 48 h; for TGI: read-out: pTGI (converted); in short: as §2
[18] = system: SK-MEL-28; assay: Growth inhibition of human SK-MEL-28 cells incubated for 48 hrs by sulforhodamine B assay; details: SK-MEL-28, 48 h; for TGI: read-out: pTGI (converted); in short: as §2
[19] = system: ACHN; assay: Growth inhibition of human ACHN cells incubated for 48 hrs by sulforhodamine B assay; details: for TGI: read-out: pTGI (converted); in short: as §2
[20] = Growth inhibition of human COLO205 cells incubated for 48 hrs by sulforhodamine B assay; details: COLO 205, 48 h; for CC50: read-out: pLC50 (the source's name) (converted); for TGI: read-out: pTGI (converted); in short: as §2
[21] = Growth inhibition of human PC3 cells assessed as cell growth at 10 uM incubated for 48 hrs by sulforhodamine B assay relative to control; details: PC-3, 48 h, read-out: Activity; in short: as §1
[22] = system: T47D; assay: Growth inhibition of human T47D cells assessed as cell growth at 10 uM incubated for 48 hrs by sulforhodamine B assay relative to control; details: read-out: Activity
In short: (§3)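 NCI 60-cell line standard protocol, one-dose screen: single final concentration 10 µM, 2-day drug exposure, sulforhodamine B (SRB) endpoint; read-out is growth percent relative to untreated control.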

[23] = Growth inhibition of human HCT116 cells assessed as cell growth at 10 uM incubated for 48 hrs by sulforhodamine B assay relative to control; details: HCT-116, 48 h, read-out: Activity; in short: as §1
[24] = Growth inhibition of human OVCAR5 cells assessed as cell growth at 10 uM incubated for 48 hrs by sulforhodamine B assay relative to control; details: OVCAR-5, 48 h, read-out: Activity; in short: as §1
[25] = Growth inhibition of human UO31 cells assessed as cell growth at 10 uM incubated for 48 hrs by sulforhodamine B assay relative to control; details: UO-31, 48 h, read-out: Activity; in short: as §3
[26] = Growth inhibition of human LOXIMVI cells incubated for 48 hrs by sulforhodamine B assay; details: LOX IMVI; for TGI: read-out: pTGI (converted); in short: as §2
[27] = Growth inhibition of human SF539 cells incubated for 48 hrs by sulforhodamine B assay; details: SF-539, 48 h; for TGI: read-out: pTGI (converted); in short: as §2
[28] = system: A549; assay: Growth inhibition of human A549/ATCC cells incubated for 48 hrs by sulforhodamine B assay; details: A549, 48 h; for TGI: read-out: pTGI (converted); in short: as §2
[29] = Growth inhibition of human DU145 cells incubated for 48 hrs by sulforhodamine B assay; details: DU-145, 48 h; for CC50: read-out: pLC50 (the source's name) (converted); for TGI: read-out: pTGI (converted); in short: as §2
[30] = Growth inhibition of human DU145 cells assessed as cell growth at 10 uM incubated for 48 hrs by sulforhodamine B assay relative to control; details: DU-145, 48 h, read-out: Activity; in short: as §1

## CC(C)[C@@]12C[C@@H](NC(=O)CO)[C@@](C)(O1)[C@@H]1CC[C@@H](C)[C@H]1[C@@H]2OC(=O)c1ccc2ccccc2c1
[1]
  growth at 10 µM: 81.5%
[2]
  GI50: 9.33 µM
  LC50: 52.5 µM
  TGI: 22.9 µM
[3]
  GI50: 17.8 µM
  CC50: 61.7 µM
  TGI: 33.1 µM
[4]
  growth at 10 µM: 82.5%
[5]
  GI50: 17 µM
  LC50: 57.5 µM
  TGI: 30.9 µM
[6]
  growth at 10 µM: 94.5%
[7]
  GI50: 14.8 µM
  CC50: 57.5 µM
  TGI: 28.8 µM
[8]
  growth at 10 µM: 82.5%
[9]
  GI50: 20.4 µM
  CC50: 87.1 µM
  TGI: 41.7 µM
[10]
  GI50: 14.8 µM
  CC50: 56.2 µM
  TGI: 28.8 µM
[11]
  growth at 10 µM: 94.3%
[12]
  growth at 10 µM: 100%
[13]
  growth at 10 µM: 75.4%
[14]
  GI50: 6.46 µM
  LC50 (concentration killing 50% of cells): 60.3 µM
  TGI: 22.4 µM
[15]
  growth at 10 µM: 46.8%
[16]
  GI50: 15.1 µM
  CC50: 67.6 µM
  TGI: 32.4 µM
[17]
  GI50: 15.5 µM
  LC50: 56.2 µM
  TGI: 29.5 µM
[18]
  GI50: 16.6 µM
  LC50: 57.5 µM
  TGI: 30.9 µM
[19]
  GI50: 5.37 µM
  LC50 (concentration killing 50% of cells): 42.7 µM
  TGI: 17 µM
[20]
  GI50: 19.1 µM
  CC50: 61.7 µM
  TGI: 34.7 µM
[21]
  growth at 10 µM: 66.9%
[22]
  growth at 10 µM: 67.9%
[23]
  growth at 10 µM: 75.7%
[24]
  growth at 10 µM: 84.5%
[25]
  growth at 10 µM: 63.3%
[26]
  GI50: 16.2 µM
  LC50: 57.5 µM
  TGI: 30.2 µM
[27]
  GI50: 15.5 µM
  LC50: 55 µM
  TGI: 29.5 µM
[28]
  GI50: 14.8 µM
  LC50: 63.1 µM
  TGI: 30.2 µM
[29]
  GI50: 16.2 µM
  CC50: 56.2 µM
  TGI: 30.2 µM
[30]
  growth at 10 µM: 98.4%

## CC(C)[C@@]12C[C@@H](NC(=O)CO)[C@@](C)(O1)[C@@H]1CC[C@@H](C)[C@H]1[C@@H]2OC(=O)/C=C/c1ccccc1
[1]
  growth at 10 µM: 91.3%
[2]
  GI50: 5.25 µM
  LC50: > 50.1 µM
  TGI: 24 µM
[3]
  GI50: > 50.1 µM
  CC50: > 50.1 µM
  TGI: > 50.1 µM
[4]
  growth at 10 µM: 90.6%
[5]
  GI50: 14.8 µM
  LC50: > 50.1 µM
  TGI: 49 µM
[6]
  growth at 10 µM: 111%
[7]
  GI50: 12.3 µM
  CC50: > 50.1 µM
  TGI: > 50.1 µM
[8]
  growth at 10 µM: 79.1%
[9]
  GI50: 14.5 µM
  CC50: > 50.1 µM
  TGI: 37.2 µM
[10]
  GI50: 19.1 µM
  CC50: > 50.1 µM
  TGI: > 50.1 µM
[11]
  growth at 10 µM: 106%
[12]
  growth at 10 µM: 101%
[13]
  growth at 10 µM: 94.4%
[14]
  GI50: 4.79 µM
  LC50 (concentration killing 50% of cells): > 50.1 µM
  TGI: > 50.1 µM
[15]
  growth at 10 µM: 42.9%
[16]
  GI50: 24.5 µM
  CC50: > 50.1 µM
  TGI: > 50.1 µM
[17]
  GI50: 19.1 µM
  LC50: > 50.1 µM
  TGI: > 50.1 µM
[18]
  GI50: 20.9 µM
  LC50: > 50.1 µM
  TGI: > 50.1 µM
[19]
  GI50: 3.98 µM
  LC50 (concentration killing 50% of cells): > 50.1 µM
  TGI: 35.5 µM
[20]
  GI50: 10.7 µM
  CC50: > 50.1 µM
  TGI: 26.3 µM
[21]
  growth at 10 µM: 77.5%
[22]
  growth at 10 µM: 76.3%
[23]
  growth at 10 µM: 85.8%
[24]
  growth at 10 µM: 93%
[25]
  growth at 10 µM: 57.2%
[26]
  GI50: 14.5 µM
  LC50: > 50.1 µM
  TGI: > 50.1 µM
[27]
  GI50: 42.7 µM
  LC50: > 50.1 µM
  TGI: > 50.1 µM
[28]
  GI50: 13.5 µM
  LC50: > 50.1 µM
  TGI: > 50.1 µM
[29]
  GI50: 25.1 µM
  CC50: > 50.1 µM
  TGI: > 50.1 µM
[30]
  growth at 10 µM: 110%
